# Jurkat viability: cytotoxic compounds reducing Jurkat cell viability; Jurkat E6.1 viability, ATP luminescence, 48 h; inhibition, % at 4 µM; hit rate 1.2% among 56,000; AID 463;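 active means inhibition above the mean inhibition of all tested compounds plus 3 SD, cut at about 28% in these data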
# Pyk2 oligo antag: antagonists of human Pyk2 oligomerization; Q293 cells, Pyk2 FERM NanoBiT luminescence; hits give low values; hit rate 0.83% among 99,000; Q14289; AID 1347419; z-score (the deposit names both 25 µM and 10 µM);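 active means Z-score of -3 or lower, scaled per plate to the spread of control and sample wells; inactive means z-score above -3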;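 further: negative z-score means lost luminescence so less FERM oligomerization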
# cytoskel mod: cytoskeleton assembly modification; HUVEC TNFa F-actin phalloidin imaging, high content; inhibition, % at 2 µM; hit rate 0.18% among 91,000;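 active means inhibition above the batch mean plus 3 SD and confirmed as a hit by visual image inspection, cut at about 30% in these data, passing the limit was not always enough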
# HUVEC prolif 384: human endothelial cell proliferation inhibition; hit rate 1.1% among 86,000; AID 648; HUVEC proliferation, CellTiter-Glo luminescence, 72 h; hits give low values; viability, % at 10 µM (by protocol);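 active means viability at or below 30%; inactive means viability above 30%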;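 further: 100% = median luminescence of DMSO-only cell control wells on each plate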
# H69AR inhibit: growth inhibitors of human H69AR lung tumor cells; H69AR lung tumor viability, ATP luminescence, 72 h; hits give low values; viability, % at 10 µM; hit rate 6% among 85,000;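 active means viability at or below 40%; inactive means viability above 40%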;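 further: multidrug resistant small cell line overexpressing MRP-1 efflux transporter; 100% = mean luminescence of untreated control wells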
# Fibroblast inh: blocks proliferation of human lung fibroblasts; LL 47 human lung fibroblast viability, ATP luminescence; hits give low values; viability, % at 10 µM; hit rate 1.1% among 85,000; AID 719;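 active means viability at or below 50% in the single dose screen; inactive means viability above 50%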;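 further: compound exposure lasted 72 h before the ATP readout; 100% = median luminescence of untreated cell-only wells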
#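 material = human LL 47 lung fibroblast cells | dosing = compounds added from tenfold dosing solution, 0.1% DMSO final | timing = overnight cell rest, 72 h compound treatment at 37 °C | measured by = CellTiter-Glo luminescence measuring cellular ATP | evaluation = % viability versus median cells-only luminescence | control set = cell-only wells, no compound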
# * marks the source's active call; other numbers are inactive results; / = no result shown. This is a sample that favours compounds with a hit; in the whole collection about 6% have one here.
SMILES,Jurkat viability,Pyk2 oligo antag,cytoskel mod,HUVEC prolif 384,H69AR inhibit,Fibroblast inh
COC(=O)C1=C(O)/C(=C\c2ccc(CNC(=O)C(=O)Nc3ccc(C)cc3)o2)N=C1C,/,0.31,-12,60,25*,25*
CCN(CC)c1ccc2cc(-c3nnc(-c4ccc(Br)cc4)o3)c(=O)oc2c1,/,/,20,76,101,93
CCOC(=O)N1CCC(NC(=O)c2cccc3c2C(=O)N(c2ccc(OC)cc2)C3)CC1,-6,/,-5,92,72,104
COC(=O)c1ccc(Cl)c(NC(=O)NC23CC4CC(CC(C4)C2)C3)c1,/,-3.6*,27,82,60,89
O=C(N/N=C/C=C/c1ccccc1)c1cc2c(ccc3ccccc32)o1,/,0.54,-2,/,/,/
CCOc1ccc2ccccc2c1C(=O)N1CCN(c2ccccc2)CC1,85*,-0.66,-14,49,15*,59
CCn1c(SCC(=O)Nc2nc3c(s2)CCCC3)nc2c1c(=O)n(C)c(=O)n2C,-6,/,/,92,17*,86
C#CCOC(=O)c1ccccc1C(=O)n1nnc2ccccc21,-3,0.86,-3,89,38*,97
O=c1c2ccccc2nc(-c2ccccc2)n1Cc1ccc(Cl)cc1,/,1.3,-9,/,/,/
Cc1ccc(NC(=O)C2C3/C=C\CCCCC32)cc1C (centres undefined),/,-0.35,-18,/,/,/
CCOC(=O)C1CCN(S(=O)(=O)c2c(C)n[nH]c2C)CC1,-14,0.51,-7,97,101,102
COc1ccc2c(c1)CCc1c(C(=O)NCCCn3ccnc3)noc1-2,-4,-0.57,18,93,1.5*,107
COC(=O)c1ccc(C)c(NS(=O)(=O)c2ccc3c(c2)OCCO3)c1,92*,-1.2,-46,47,30*,60
Cc1cc(NC(=O)CSc2nc(CCC3CCCC3)nc3ccccc23)no1,-5,-0.48,-2,/,/,/
CCn1c(SCC(=O)N2CCOCC2)nc2oc3c(Cl)cc(Cl)cc3c(=O)c2c1=O,3,/,0,88,14*,87
CCOC(=O)c1c(NC(=O)Nc2ccc(Cl)cc2)sc(C)c1C,/,-0.48,18,90,97,104
COc1ccc(-c2nnc(SCC(=O)Nc3ncc(C)s3)n2-c2ccccc2)cc1OC,50*,-0.66,2,58,17*,82
CCc1nnc(NC(=O)CSc2ncnc3c2oc2ccccc23)s1,-6,/,-9,105,100,103
CCc1ccc(-n2c(=O)c3c(C)c(C(=O)N(C)C)sc3n(CC(=O)NCc3ccco3)c2=O)cc1,/,0.71,-37,/,/,/
COc1ccc(CC(=O)N2CCN(c3ccccn3)CC2)cc1,-4,0.58,-3,96,82,91
Cc1cccc2c1N(CCCOc1ccc(C(C)(C)C)cc1)C(=O)C2=O,/,/,2,1.6*,0.8*,91
CC1C(=O)CC(c2ccccc2)N(C)C1c1ccccc1 (centres undefined),-1,/,9,97,72,98
CC(=O)OCCNC(=O)Cn1cnc2c1c(=O)n(C)c(=O)n2C,-4,0.98,/,86,99,94
CCOC(=O)Cn1nnnc1C(CC)N(Cc1ccccc1)Cc1cc2cc(C)ccc2[nH]c1=O (centres undefined),/,-1.9,-10,86,79,94
Cc1ccc(NN2C(=O)C=C(c3ccc(Cl)cc3)C2=O)cc1,/,-0.33,/,53,2.3*,87
SMILES,Jurkat viability,Pyk2 oligo antag,cytoskel mod,HUVEC prolif 384,H69AR inhibit,Fibroblast inh
Cc1nc(SCC(=O)N2CCN(c3ccccc3)CC2)c2c(=O)n(C)c(=O)n(C)c2n1,5,/,/,105,98,99
Cc1ccc(C(=O)Oc2ccc(Cl)c3cccnc23)cc1[N+](=O)[O-],/,1.1,-14,/,/,/
O=C(c1cccc2ccccc12)n1nnc2ccccc21,/,/,-6,66,6.5*,99
Cc1ccc(NC(=O)CSc2nnc(-c3ccc(S(=O)(=O)N4CCCC4)cc3)o2)cc1C,-4,-0.02,18,53,32*,92
COC(=O)c1ccccc1CCC(C)=O,0,1.3,17,78,24*,91
O=C(Nc1nccs1)c1ccc(S(=O)(=O)NCc2cccs2)cc1,9,-0.83,-2,100,51,102
c1coc(-c2nc(-c3ccco3)c(-c3ccco3)nc2-c2ccco2)c1,/,0.64,1,69,27*,84
O=C(Nc1ccc(S(=O)(=O)N2CCOCC2)cc1)c1ccc(Br)o1,-2,1.4,-8,100,105,96
N#CC(C(=O)NC1CCCCC1)=C1CCCCCC1,/,0.78,/,/,/,/
CC(C)(C)n1ncc2c(=O)n(CC(=O)Nc3ccccc3)cnc21,-5,-0.47,4,95,80,105
CN(C)CCNc1oc(COc2ccc(Cl)cc2)nc1C#N,-4,0.11,-4,95,99,98
CC1=CC(C)(C)N(S(=O)(=O)c2ccc(C)cc2)c2ccccc21,/,-0.82,/,63,28*,52
N/C(Cc1cccs1)=N\OC(=O)COc1ccccc1Cl,/,-0.64,4,93,103,110
Cc1cc(C)c(C(=O)c2ccc(C(=O)N(C(C)C)C(C)C)cc2)c(C)c1,/,-0.81,-1,92,24*,84
COc1cccc(-c2cc(C(F)(F)F)nc(N3CCN(c4ccccc4)CC3)n2)c1,/,0.4,-21,/,/,/
COC(=O)/C=c1\sc2ncnn2c1=O,-1,-0.32,0,97,7.9*,98
COc1ccc(/C=N/n2cnnc2)cc1COc1ccccn1,11,0.78,/,108,101,103
Oc1c(CN2CCCCC2)cc(COCc2ccccc2)c2cccnc12,34*,0.22,8,/,/,/
C=CCC(CC=C)(NC(=O)c1ccccc1C)c1ccccc1,/,-0.35,9,/,/,/
CCOC(=O)c1c(C)nn(Cc2cccc(Cl)c2)c1N,-2,-0.67,-9,100,103,97
O=C(O)CCCCCCC1C(=O)NC(=O)N1CCC(O)C1CCCCC1 (centres undefined),/,/,/,103,95,68
Cc1ccc(C2C(C#N)=C(N)Oc3cc4c(cc32)OCO4)cc1 (centres undefined),1,-0.52,-10,74,15*,76
O=C(Cn1c(-c2cncs2)nc2ccccc21)NCCc1ccccc1,3,/,3,101,18*,99
Cc1cc(C(=O)CSc2nc3ccccc3n2CCC#N)c(C)n1Cc1cccs1,/,0.28,-4,71,17*,80
O=C1S/C(=C/c2ccc(N3CCOCC3)o2)C(=O)N1Cc1ccc(F)cc1,/,0.85,2,71,26*,67
CCOc1cc(C(=O)CSc2nnc(CNc3ccc(Cl)cc3)o2)ccc1NC(=O)CC,6,-0.2,-19,1.7*,0.2*,64
CCOC(=O)C1CCCN(C(=O)c2cc(Nc3ccc(OC)cc3OC)nc3ccccc23)C1 (centres undefined),/,-1.1,14,82,92,94

# Screening data (PubChem)
